In paper PMC7559020 (ACS infectious diseases, 2020):
Where two headings read alike, the source gives them in different places.

Tests used:
DENV2 = test: Viral plaque reduction assay, DENV2 in A549 cells; assay type: cell-based; details: read-out: EC50-DN2 (A549)
ZIKV [1] = test: Viral titer reduction assay, ZIKV in A549 cells; assay type: cell-based, Zika virus
Method in brief: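 ZIKV infection of human A549 lung carcinoma cells with test compound over a dose range. Virus titre reduction measured, run in triplicate. EC50 obtained by nonlinear regression fit of the dose–response curve.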

A549 cells = test: WST-8 cell proliferation; details: read-out: CC50 (A549); cell viability, A549 cells, 48 h
ZIKV NS3 = test: Western blot of ZIKV NS3 and polyprotein precursor in infected A549 cells; assay type: cell-based, Zika virus; details: A549, MOI 0.1, 48 h
Method in brief: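 Preseeded A549 cells were treated with a dose series of test compound or DMSO and infected with ZIKV at MOI 0.1. At 48 h post-infection, cells were washed, harvested, given protease inhibitor cocktail and lysed in SDS-PAGE loading buffer (95 °C, 10 min). Blots were probed with anti-ZIKV NS3 and anti-GAPDH. PP and NS3 band intensities were normalised to GAPDH, N = 3.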

WST-8 cell proliferation = details: human
MBP-NS3 Y23A = MBP-NS3 Y23A (Dengue virus type 2, UniProt P29990, Y1498A); assay type: binding, DENV2; details: Y23A vs WT
3D organoids = test: Toxicity on 3D mini-brain organoids; assay type: cell-based, human; details: 1.5 μM
ZIKV [2] = test: ZIKV infection of 3D mini-brain organoids; assay type: cell-based, Zika virus; details: 1.5 μM
[3] = Repeated oral dosing toxicity in mice; assay type: in vivo, mouse; details: repeated oral dosing 40 mg/kg/day for 7 days, N = 6
ZIKV [4] = test: Immunofluorescence assay; assay type: cell-based, Zika virus; details: IFA, anti-E 4G2, A549 cells
Method in brief: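 ZIKV-infected cells treated with test compound or DMSO. Viral E protein detected with mouse monoclonal pan-flavivirus anti-E 4G2 and a DyLight 488 goat anti-mouse IgG secondary. Nuclei counterstained with Hoechst.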

ZIKV [5] = test: qRT-PCR of viral RNA from ZIKV-infected A549 cells; assay type: cell-based, Zika virus
ZIKV [6] = test: ZIKV inhibition in human neural progenitor cells; assay type: cell-based, Zika virus; details: human iPSC-derived neural progenitor cells, IFA and qRT-PCR
ZIKV [7] = test: Time of addition experiment, ZIKV titer by plaque forming assay; assay type: cell-based, Zika virus; details: 0.75 μM added at time points postinfection, titers at 48 h
MBP-NS3 F46A = MBP-NS3 F46A (Dengue virus type 2, UniProt P29990, F1521A); assay type: binding, DENV2; details: F46A vs WT
MBP-NS3 I25A = details: I25A vs WT
MBP-NS3 L58A = MBP-NS3 L58A (Dengue virus type 2, UniProt P29990, L1533A); test: SPR binding to MBP-NS3 mutant L58A; design: species or system DENV2; details: L58A vs WT
MBP-NS3 H60A = MBP-NS3 H60A (Dengue virus type 2, UniProt P29990, H1535A); assay type: binding, DENV2; details: H60A vs WT
viral NS3 protease = viral NS3 protease (Dengue virus type 2, UniProt P29990); test: Protein thermal shift assay; assay type: binding; details: PTSA
DENV2 replicon = DENV2 replicon assay; assay type: cell-based; details: Dengue virus, DENV2, BHK-21, 48 h, read-out: EC50-DN2 (DENV2 replicon cell line)
ZIKV [8] = test: ZIKV viremia mouse model; assay type: in vivo, Zika virus; details: data not shown
DENV2 NS2B–NS3 protease = DENV2 NS2B–NS3 protease (Dengue virus type 2, UniProt P29990); test: NS2B–NS3 protease inhibition assay; assay type: biochemical
[9] = virus production, A549 cells, 48 h postinfection
[10] = read-out: EC50-ZK (A549), virus production, A549 cells
[11] = Zika virus, A549, read-out: EC50-ZK (A549)

CC(=O)Nc1ccc(NC(=O)c2cc(Cl)ccc2O)c(Cl)c1 [HJC0140]
EC50 (DENV2; [9]): > 30 µM | EC50 (ZIKV [1]; [10]): > 30 µM

CN1CCC(Oc2ccc(Cl)cc2C(=O)Nc2ccc([N+](=O)[O-])cc2Cl)CC1 [HJC0381]
CC50 (A549 cells): 91.1 µM | EC50 (DENV2; [9]): 1.2 µM | EC50 (ZIKV [1]; [10]): 3.9 µM

CN1CCN(CCOc2ccc(Cl)cc2C(=O)Nc2ccc([N+](=O)[O-])cc2Cl)CC1 [HJC0365]
CC50 (A549 cells): 177 µM | EC50 (DENV2; [9]): 6.4 µM | EC50 (ZIKV [1]; [10]): 6 µM

O=C(Nc1ccc([N+](=O)[O-])cc1Cl)c1cccc([N+](=O)[O-])c1O [JMX0207, N-(2-Chloro-4-nitrophenyl)-2-hydroxy-3-nitrobenzamide]
high MW protein (unprocessed viral polyprotein precursor, PP) (ZIKV NS3): dose-dependent increase | viral NS3 protein production (ZIKV NS3): dose-dependent reduction | CC50 at 48 h (WST-8 cell proliferation): 31.9 µM | effect of mutation on binding affinity (MBP-NS3 Y23A): do not have any effect | toxic effect on 3D organoids (3D organoids): did not have any toxic effect | ZIKV production from 3D organoids (ZIKV [2]; PFU assay, 5 dpi): significantly inhibited | protection of organoid slices from ZIKV infection (immunostaining) (ZIKV [2]; ZIKV PRVABC59, anti-E 4G2): nearly completely protected the organoids from ZIKV infection | ZIKV infection in the 3D organoid (ZIKV [2]; ZIKV-Venus, MOI 1, fluorescence imaging 7 dpi, vs DMSO): completely abolished ZIKV infection | signs of toxicity [3]: did not display any sign of toxicity | ZIKV antigen production (ZIKV [4]): greatly reduced ZIKV antigen production | ZIKV RNA copy number (ZIKV [5]): significantly reduced the ZIKV RNA copy number in a dose-dependent manner | EC50 (DENV2; Dengue virus, DENV2, A549, 48 h): 0.31 µM | ZIKV protein expression and RNA synthesis in HNPCs (ZIKV [6]): effectively inhibited | reduction of ZIKV titer by time of addition (ZIKV [7]): equally effective in reducing ZIKV titer even at 24 h postinfection | effect of mutation on binding affinity (MBP-NS3 F46A): do not have any effect | reduction of binding affinity by mutation (MBP-NS3 I25A): 2- to 3 fold | effect of mutation on binding (MBP-NS3 L58A): abolished the binding | EC50 (ZIKV [1]; [11]): 0.3 µM | reduction of binding affinity by mutation (MBP-NS3 H60A): 2- to 3 fold | increase in Tm of the viral protein (viral NS3 protease): 0.75 °C

NCCCOc1ccc(Cl)cc1C(=O)Nc1ccc([N+](=O)[O-])cc1Cl [HJC0308]
CC50 (A549 cells): 17.7 µM | EC50 (DENV2; [9]): 1.4 µM | EC50 (ZIKV [1]; [10]): 6.2 µM

Nc1ccc(NC(=O)c2cc(Cl)ccc2O)c(Cl)c1 [HJC0129]
CC50 (A549 cells): 176 µM | EC50 (DENV2; [9]): > 30 µM | EC50 (ZIKV [1]; [10]): > 30 µM

O=C(Nc1ccc([N+](=O)[O-])cc1Cl)c1cc(Cl)ccc1O [Niclosamide, reference compound]
EC50 (DENV2 replicon): 2 µM | in vivo antiviral efficacy toward ZIKV (ZIKV [8]): did not show appreciable in vivo antiviral efficacy | EC50 (ZIKV [1]; [11]): 0.48 µM | IC50 (DENV2 NS2B–NS3 protease): 21.6 µM

O=C(Nc1ccc2c(c1)S(=O)(=O)C=C2)c1cc(Cl)ccc1O [HJC0149]
CC50 (A549 cells): 241 µM | EC50 (DENV2; [9]): 0.9 µM | EC50 (ZIKV [1]; [10]): 1.1 µM

NCCCCOc1ccc(Cl)cc1C(=O)Nc1ccc([N+](=O)[O-])cc1Cl [HJC0431]
CC50 (A549 cells): 28.4 µM | EC50 (DENV2; [9]): 2.2 µM | EC50 (ZIKV [1]; [10]): 0.36 µM
